Test results: ChEMBL document CHEMBL1641460, “Potent and selective thiophene urea-templated inhibitors of S6K” (Bioorg Med Chem Lett, 2011)
Converted amounts (≈) assume the structure as drawn.

Experiments:
[1] = target: Serine/threonine-protein kinase Chk2 (Homo sapiens) (UniProt O96017); assay: Inhibition of CHEK2 at 10 uM
[2] = target: Voltage-gated inwardly rectifying potassium channel KCNH2 (Homo sapiens, UniProt Q12809); assay: Displacement of labeled dofetilide from human ERG
[3] = target: Serine/threonine-protein kinase 3 (Homo sapiens) (UniProt Q13188); assay: Inhibition of STK3 at 10 uM
[4] = target: Mitogen-activated protein kinase kinase kinase 9 (Homo sapiens) (UniProt P80192); assay: Inhibition of MAP3K9 at 10 uM
[5] = target: Serine/threonine-protein kinase pim-2 (Homo sapiens) (UniProt Q9P1W9); assay: Inhibition of PIM2 at 1 uM
[6] = target: Tyrosine-protein kinase ABL1 (Homo sapiens) (UniProt P00519); assay: Inhibition of ABL1 at 1 uM
[7] = target: Vascular endothelial growth factor receptor 2 (Homo sapiens) (UniProt P35968); assay: Inhibition of KDR at 1 uM
[8] = target: Tyrosine-protein kinase BTK (Homo sapiens) (UniProt Q06187); assay: Inhibition of BTK at 10 uM
[9] = target: Fibroblast growth factor receptor 1 (Homo sapiens) (UniProt P11362); assay: Inhibition of FGFR1 at 1 uM
[10] = target: Protein kinase C zeta type (Homo sapiens) (UniProt Q05513); assay: Inhibition of PRKCZ at 1 uM
[11] = target: Cyclin-dependent kinase 6 (Homo sapiens) (UniProt Q00534); assay: Inhibition of CDK6 at 1 uM
[12] = target: Inhibitor of nuclear factor kappa-B kinase subunit epsilon (Homo sapiens) (UniProt Q14164); assay: Inhibition of IKBKE at 10 uM
[13] = target: Serine/threonine-protein kinase pim-2 (Homo sapiens) (UniProt Q9P1W9); assay: Inhibition of PIM2 at 10 uM
[14] = target: cAMP-dependent protein kinase catalytic subunit alpha (Homo sapiens) (UniProt P17612); assay: Inhibition of PRKACA at 1 uM
[15] = Half life in human liver microsomes at 1 uM by LC/MS/MS analysis; assay type: ADME, Microsome
How it was run: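 Test compound incubated with human liver microsomes to measure Phase I metabolic stability. Remaining compound quantified by LC/MS/MS, and stability reported as half-life (T1/2) in minutes.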

[16] = target: Inhibitor of nuclear factor kappa-B kinase subunit beta (Homo sapiens) (UniProt O14920); assay: Inhibition of IKBKB at 10 uM
[17] = target: Serine/threonine-protein kinase MARK1 (Homo sapiens) (UniProt Q9P0L2); assay: Inhibition of MARK1 at 1 uM
[18] = target: Mitogen-activated protein kinase 14 (Homo sapiens) (UniProt Q16539); assay: Inhibition of MAPK14 at 10 uM
[19] = target: Rho-associated protein kinase 1 (Homo sapiens) (UniProt Q13464); assay: Inhibition of ROCK1 at 1 uM
[20] = target: CYP2C9 (Homo sapiens, UniProt P11712); assay: Inhibition of CYP2C9 at 3 uM by LC/MS/MS analysis; assay type: ADME
[21] = target: Tyrosine-protein kinase Lck (Homo sapiens) (UniProt P06239); assay: Inhibition of LCK at 1 uM
[22] = target: Hepatocyte growth factor receptor (Homo sapiens) (UniProt P08581); assay: Inhibition of MET at 1 uM
[23] = target: Inhibitor of nuclear factor kappa-B kinase subunit epsilon (Homo sapiens) (UniProt Q14164); assay: Inhibition of IKBKE at 1 uM
[24] = target: Serine/threonine-protein kinase PAK 4 (Homo sapiens) (UniProt O96013); assay: Inhibition of PAK4 at 1 uM
[25] = target: Fibroblast growth factor receptor 1 (Homo sapiens) (UniProt P11362); assay: Inhibition of FGFR1 at 10 uM
[26] = target: T1, CYP1A2 (Homo sapiens, UniProt P05177); assay: Inhibition of CYP1A2 at 3 uM by LC/MS/MS analysis; assay type: ADME
T1 sequence (P05177 whole entry): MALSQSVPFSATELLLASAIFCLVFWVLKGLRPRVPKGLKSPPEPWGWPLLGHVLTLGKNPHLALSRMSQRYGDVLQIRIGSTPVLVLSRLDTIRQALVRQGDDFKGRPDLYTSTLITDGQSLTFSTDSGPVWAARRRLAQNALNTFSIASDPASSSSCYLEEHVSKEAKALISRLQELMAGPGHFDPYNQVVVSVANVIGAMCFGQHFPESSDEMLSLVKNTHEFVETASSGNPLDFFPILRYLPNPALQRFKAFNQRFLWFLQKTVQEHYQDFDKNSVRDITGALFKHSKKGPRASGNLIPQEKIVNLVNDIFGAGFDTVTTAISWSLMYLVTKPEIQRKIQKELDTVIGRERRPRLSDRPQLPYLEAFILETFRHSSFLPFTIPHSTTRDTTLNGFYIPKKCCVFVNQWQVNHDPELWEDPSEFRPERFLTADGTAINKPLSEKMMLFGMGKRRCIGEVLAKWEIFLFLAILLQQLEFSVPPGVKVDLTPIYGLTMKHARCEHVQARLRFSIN

[27] = target: Proto-oncogene tyrosine-protein kinase Src (Homo sapiens) (UniProt P12931); assay: Inhibition of SRC at 1 uM
[28] = target: Myosin light chain kinase 2, skeletal/cardiac muscle (Homo sapiens) (UniProt Q9H1R3); assay: Inhibition of MYLK2 at 1 uM
[29] = target: 3-phosphoinositide-dependent protein kinase 1 (Homo sapiens) (UniProt O15530); assay: Inhibition of PDPK1 at 10 uM
[30] = target: Serine/threonine-protein kinase Sgk1 (Homo sapiens) (UniProt O00141); assay: Inhibition of SGK1 at 1 uM
[31] = target: Serine/threonine-protein kinase Nek2 (Homo sapiens) (UniProt P51955); assay: Inhibition of NEK2 at 10 uM
[32] = target: High affinity nerve growth factor receptor (Homo sapiens) (UniProt P04629); assay: Inhibition of NTRK1 at 1 uM
[33] = target: Glycogen synthase kinase-3 beta (Homo sapiens) (UniProt P49841); assay: Inhibition of GSK3b at 1 uM
[34] = target: Serine/threonine-protein kinase Sgk1 (Homo sapiens) (UniProt O00141); assay: Inhibition of SGK1 at 10 uM
[35] = target: Proto-oncogene tyrosine-protein kinase Src (Homo sapiens) (UniProt P12931); assay: Inhibition of SRC at 10 uM
[36] = Kinetic solubility of the compound in 50 mM phosphate buffer at pH 6.5; assay type: physicochemical
[37] = target: Calcium/calmodulin-dependent protein kinase type 1 (Homo sapiens) (UniProt Q14012); assay: Inhibition of CAMK1 at 1 uM
[38] = target: High affinity nerve growth factor receptor (Homo sapiens) (UniProt P04629); assay: Inhibition of NTRK1 at 10 uM
[39] = target: Mitogen-activated protein kinase kinase kinase 9 (Homo sapiens) (UniProt P80192); assay: Inhibition of MAP3K9 at 1 uM
[40] = target: 3-phosphoinositide-dependent protein kinase 1 (Homo sapiens) (UniProt O15530); assay: Inhibition of PDPK1 at 1 uM
[41] = target: Serine/threonine-protein kinase Chk2 (Homo sapiens) (UniProt O96017); assay: Inhibition of CHEK2 at 1 uM
[42] = target: Vascular endothelial growth factor receptor 2 (Homo sapiens) (UniProt P35968); assay: Inhibition of KDR at 10 uM
[43] = target: Casein kinase II subunit alpha (Homo sapiens) (UniProt P68400); assay: Inhibition of CSNK2A1 at 10 uM
[44] = target: Cyclin-dependent kinase 6 (Homo sapiens) (UniProt Q00534); assay: Inhibition of CDK6 at 10 uM
[45] = target: Serine/threonine-protein kinase Chk1 (Homo sapiens) (UniProt O14757); assay: Inhibition of CHEK1 at 1 uM

Chain of Inhibitor of nuclear factor kappa-B kinase subunit epsilon (Homo sapiens) (Q14164 whole entry): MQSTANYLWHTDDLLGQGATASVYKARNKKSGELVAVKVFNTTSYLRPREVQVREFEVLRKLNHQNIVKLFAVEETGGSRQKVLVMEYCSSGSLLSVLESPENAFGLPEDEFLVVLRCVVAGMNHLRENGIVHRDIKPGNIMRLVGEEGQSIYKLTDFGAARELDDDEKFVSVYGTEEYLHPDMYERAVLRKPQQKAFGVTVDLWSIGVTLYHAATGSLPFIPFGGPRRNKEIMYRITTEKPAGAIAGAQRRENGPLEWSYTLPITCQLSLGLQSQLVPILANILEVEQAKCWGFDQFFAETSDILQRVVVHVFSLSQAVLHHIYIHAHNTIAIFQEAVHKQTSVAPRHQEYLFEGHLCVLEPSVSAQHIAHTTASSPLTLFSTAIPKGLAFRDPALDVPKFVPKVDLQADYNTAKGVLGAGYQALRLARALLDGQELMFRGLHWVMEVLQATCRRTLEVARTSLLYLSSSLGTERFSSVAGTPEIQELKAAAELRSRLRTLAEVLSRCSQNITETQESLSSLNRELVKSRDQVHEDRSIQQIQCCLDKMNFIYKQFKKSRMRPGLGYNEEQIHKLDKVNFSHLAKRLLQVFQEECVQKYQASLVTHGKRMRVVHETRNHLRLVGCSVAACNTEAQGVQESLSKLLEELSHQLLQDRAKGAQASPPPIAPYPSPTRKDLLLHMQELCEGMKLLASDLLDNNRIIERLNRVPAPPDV
Chain of Fibroblast growth factor receptor 1 (Homo sapiens) (P11362 22-822 limits assumed): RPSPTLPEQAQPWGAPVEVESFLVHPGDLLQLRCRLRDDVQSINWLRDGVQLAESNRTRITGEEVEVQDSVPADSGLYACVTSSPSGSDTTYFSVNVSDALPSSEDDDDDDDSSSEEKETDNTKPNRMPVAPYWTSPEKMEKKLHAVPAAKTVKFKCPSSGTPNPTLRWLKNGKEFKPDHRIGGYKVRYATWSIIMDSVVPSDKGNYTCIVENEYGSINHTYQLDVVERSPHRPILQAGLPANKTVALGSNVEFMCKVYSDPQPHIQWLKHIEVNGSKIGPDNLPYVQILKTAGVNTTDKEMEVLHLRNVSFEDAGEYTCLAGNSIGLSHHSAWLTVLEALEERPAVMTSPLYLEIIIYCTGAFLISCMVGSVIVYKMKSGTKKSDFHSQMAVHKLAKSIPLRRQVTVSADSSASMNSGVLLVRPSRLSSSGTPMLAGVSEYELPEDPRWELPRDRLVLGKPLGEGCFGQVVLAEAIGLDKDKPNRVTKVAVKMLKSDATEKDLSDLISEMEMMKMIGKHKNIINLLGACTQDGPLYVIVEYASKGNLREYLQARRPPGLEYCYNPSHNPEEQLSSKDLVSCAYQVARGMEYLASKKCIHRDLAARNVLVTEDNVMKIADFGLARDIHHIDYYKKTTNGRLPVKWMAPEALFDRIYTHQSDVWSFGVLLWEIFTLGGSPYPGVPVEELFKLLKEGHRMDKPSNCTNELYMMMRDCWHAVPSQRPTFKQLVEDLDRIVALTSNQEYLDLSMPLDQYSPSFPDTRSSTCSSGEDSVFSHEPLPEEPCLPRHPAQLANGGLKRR
Chain of Mitogen-activated protein kinase kinase kinase 9 (Homo sapiens) (P80192 whole entry, looked up): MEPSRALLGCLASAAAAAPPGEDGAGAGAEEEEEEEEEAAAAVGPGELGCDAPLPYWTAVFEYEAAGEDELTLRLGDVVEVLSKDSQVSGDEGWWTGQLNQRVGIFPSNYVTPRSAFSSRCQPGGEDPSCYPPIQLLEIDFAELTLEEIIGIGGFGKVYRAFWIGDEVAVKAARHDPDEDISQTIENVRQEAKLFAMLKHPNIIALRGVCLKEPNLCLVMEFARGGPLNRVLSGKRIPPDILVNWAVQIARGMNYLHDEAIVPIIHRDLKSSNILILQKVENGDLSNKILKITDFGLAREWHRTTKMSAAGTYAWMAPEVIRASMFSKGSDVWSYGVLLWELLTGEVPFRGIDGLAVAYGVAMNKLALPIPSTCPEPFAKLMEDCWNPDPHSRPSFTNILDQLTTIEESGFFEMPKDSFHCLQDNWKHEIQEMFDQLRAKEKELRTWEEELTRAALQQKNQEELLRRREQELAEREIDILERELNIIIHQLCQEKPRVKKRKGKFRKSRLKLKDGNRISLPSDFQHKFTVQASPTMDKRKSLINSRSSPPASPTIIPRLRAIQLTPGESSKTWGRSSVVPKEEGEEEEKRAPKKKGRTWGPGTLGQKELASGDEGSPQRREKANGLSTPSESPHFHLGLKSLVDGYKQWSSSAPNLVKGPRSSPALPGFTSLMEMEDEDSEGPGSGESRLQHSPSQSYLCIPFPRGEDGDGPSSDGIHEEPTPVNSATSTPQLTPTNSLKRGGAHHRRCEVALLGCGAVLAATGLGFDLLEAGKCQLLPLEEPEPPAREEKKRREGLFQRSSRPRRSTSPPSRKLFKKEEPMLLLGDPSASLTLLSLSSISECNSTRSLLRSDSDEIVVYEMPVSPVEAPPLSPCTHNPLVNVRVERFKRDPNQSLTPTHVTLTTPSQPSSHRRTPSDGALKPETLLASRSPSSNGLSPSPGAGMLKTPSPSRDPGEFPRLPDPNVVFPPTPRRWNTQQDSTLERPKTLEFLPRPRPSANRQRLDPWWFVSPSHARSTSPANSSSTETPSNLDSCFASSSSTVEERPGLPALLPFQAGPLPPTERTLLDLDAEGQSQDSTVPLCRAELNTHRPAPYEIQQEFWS
Chain of High affinity nerve growth factor receptor (Homo sapiens) (P04629 33-796 limits assumed): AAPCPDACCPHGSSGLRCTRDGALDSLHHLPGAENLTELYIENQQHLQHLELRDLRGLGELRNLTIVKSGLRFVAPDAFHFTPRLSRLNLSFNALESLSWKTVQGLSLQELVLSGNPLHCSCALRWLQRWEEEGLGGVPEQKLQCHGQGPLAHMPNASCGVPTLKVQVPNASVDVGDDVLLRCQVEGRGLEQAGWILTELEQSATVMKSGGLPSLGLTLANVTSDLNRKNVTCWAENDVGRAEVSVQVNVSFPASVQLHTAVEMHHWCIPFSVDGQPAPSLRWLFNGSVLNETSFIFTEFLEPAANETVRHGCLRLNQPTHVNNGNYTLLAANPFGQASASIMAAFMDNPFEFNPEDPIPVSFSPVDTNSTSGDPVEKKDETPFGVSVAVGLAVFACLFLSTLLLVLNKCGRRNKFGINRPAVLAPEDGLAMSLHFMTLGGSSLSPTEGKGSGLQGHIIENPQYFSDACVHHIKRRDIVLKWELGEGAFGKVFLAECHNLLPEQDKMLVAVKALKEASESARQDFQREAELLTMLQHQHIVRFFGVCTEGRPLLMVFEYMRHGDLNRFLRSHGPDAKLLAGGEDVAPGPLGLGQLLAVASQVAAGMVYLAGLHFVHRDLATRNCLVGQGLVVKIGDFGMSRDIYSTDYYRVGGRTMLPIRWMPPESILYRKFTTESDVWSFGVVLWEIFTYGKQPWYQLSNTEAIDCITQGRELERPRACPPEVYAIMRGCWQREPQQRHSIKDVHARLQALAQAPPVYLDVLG
Chain of Serine/threonine-protein kinase pim-2 (Homo sapiens) (Q9P1W9 whole entry, looked up): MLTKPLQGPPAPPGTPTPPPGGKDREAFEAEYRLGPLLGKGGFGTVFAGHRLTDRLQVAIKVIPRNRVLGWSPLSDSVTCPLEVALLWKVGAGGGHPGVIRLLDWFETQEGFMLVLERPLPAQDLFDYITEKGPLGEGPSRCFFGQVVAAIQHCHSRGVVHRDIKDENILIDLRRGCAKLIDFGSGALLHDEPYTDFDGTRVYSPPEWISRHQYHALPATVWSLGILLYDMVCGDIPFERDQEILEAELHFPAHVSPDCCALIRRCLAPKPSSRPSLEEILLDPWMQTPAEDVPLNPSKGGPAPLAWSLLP
Chain of Proto-oncogene tyrosine-protein kinase Src (Homo sapiens) (P12931 2-536 limits assumed): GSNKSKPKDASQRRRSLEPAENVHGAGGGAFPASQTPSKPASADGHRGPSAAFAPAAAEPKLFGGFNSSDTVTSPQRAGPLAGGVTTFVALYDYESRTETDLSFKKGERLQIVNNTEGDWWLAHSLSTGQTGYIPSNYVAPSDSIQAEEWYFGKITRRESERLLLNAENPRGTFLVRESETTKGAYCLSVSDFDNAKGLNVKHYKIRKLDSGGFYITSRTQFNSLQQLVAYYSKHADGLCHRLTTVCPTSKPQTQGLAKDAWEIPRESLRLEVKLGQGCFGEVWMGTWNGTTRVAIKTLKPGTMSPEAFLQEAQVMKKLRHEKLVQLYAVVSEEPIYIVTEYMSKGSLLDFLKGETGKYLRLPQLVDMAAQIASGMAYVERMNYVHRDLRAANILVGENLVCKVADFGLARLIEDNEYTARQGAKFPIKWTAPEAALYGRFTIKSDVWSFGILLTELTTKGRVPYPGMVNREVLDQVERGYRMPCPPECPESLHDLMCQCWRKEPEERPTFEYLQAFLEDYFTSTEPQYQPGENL
Chain of Serine/threonine-protein kinase Sgk1 (Homo sapiens) (O00141 whole entry): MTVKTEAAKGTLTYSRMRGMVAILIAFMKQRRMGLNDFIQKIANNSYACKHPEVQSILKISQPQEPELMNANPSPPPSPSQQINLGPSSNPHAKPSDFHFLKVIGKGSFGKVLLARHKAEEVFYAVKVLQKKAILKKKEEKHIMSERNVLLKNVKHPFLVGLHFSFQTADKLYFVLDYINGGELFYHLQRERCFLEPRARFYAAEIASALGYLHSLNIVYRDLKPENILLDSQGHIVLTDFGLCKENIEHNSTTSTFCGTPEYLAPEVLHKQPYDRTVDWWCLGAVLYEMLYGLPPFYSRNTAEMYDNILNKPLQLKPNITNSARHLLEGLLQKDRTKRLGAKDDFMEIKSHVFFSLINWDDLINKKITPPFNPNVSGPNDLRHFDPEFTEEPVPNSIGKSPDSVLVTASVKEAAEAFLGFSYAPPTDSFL
Chain of Cyclin-dependent kinase 6 (Homo sapiens) (Q00534 whole entry): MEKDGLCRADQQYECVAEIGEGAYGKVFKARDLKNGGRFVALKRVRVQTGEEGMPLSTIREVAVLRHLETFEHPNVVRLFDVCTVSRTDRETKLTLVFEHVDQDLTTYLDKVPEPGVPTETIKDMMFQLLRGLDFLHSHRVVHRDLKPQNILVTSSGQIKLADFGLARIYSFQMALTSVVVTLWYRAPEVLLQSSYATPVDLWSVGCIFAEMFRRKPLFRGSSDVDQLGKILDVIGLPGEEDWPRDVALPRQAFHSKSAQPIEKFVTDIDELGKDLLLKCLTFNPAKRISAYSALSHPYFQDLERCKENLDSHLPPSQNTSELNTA

CC(C)(C)c1cc(C(=O)O)c(NC(=O)Nc2ccc3[nH]ncc3c2)s1
inhibition [1]: 20% | inhibition (INH) [2]: 0% | inhibition [3]: 0% | inhibition [4]: 20% | inhibition [5]: 0% | inhibition [6]: 0% | inhibition [7]: 0% | inhibition [8]: 0% | inhibition [9]: 0% | inhibition [10]: 20% | inhibition [11]: 0% | inhibition [12]: 10% | inhibition [13]: 0% | inhibition [14]: 10% | half-life at 1 µM [15]: > 2 h | inhibition [16]: 10% | inhibition [17]: 20% | inhibition [18]: 10% | inhibition [19]: 10% | inhibition at 3 µM [20]: 55% | inhibition [21]: 0% | inhibition [22]: 0% | inhibition [23]: 10% | inhibition [24]: 0% | inhibition [25]: 0% | inhibition at 3 µM [26]: 6% | inhibition [27]: 0% | inhibition [28]: 10% | inhibition [29]: 20% | inhibition [30]: 0% | inhibition [31]: 10% | inhibition [32]: 10% | inhibition [33]: 10% | inhibition [34]: 0% | inhibition [35]: 0% | solubility kinetic [36]: 143 µg/mL (≈ 399 µM) | inhibition [37]: 10% | inhibition [38]: 10% | inhibition [39]: 20% | inhibition [40]: 20% | inhibition [41]: 20% | inhibition [42]: 0% | inhibition [43]: 30% | inhibition [44]: 0% | inhibition [45]: 10%
